Source: ChEMBL document CHEMBL1133471, “Sequential cytotoxicity: a theory evaluated using novel 2-[4-(3-aryl-2-propenoyloxy)phenylmethylene]cyclohexanones and related compounds” (J Med Chem, 2000)
Starred links: 1 amine or outer side, 2 acyl side, 3 side chain; linkers in the order of their positions; H or OH if unused. Positions of bridges follow the written chain, without caps; N, C: chain ends. Non-standard residues stand in square brackets, D forms with d. Residues, ends and D or L forms follow the SMILES beside them. Chains are numbered I, II in the order given. Actinocin(1to9) = Cc1c2oc3c(C)ccc(C(=O)[*:2])c3nc-2c(C(=O)[*:1])c(N)c1=O; NMeV = CN[C@H](C(=O)O)C(C)C; Sar = CNCC(=O)O

What was measured:
[1] = Selectivity index is the ratio of MG MID value for all cell lines to that of colon cancer cells; assay type: functional
Colon carcinoma cell = assay: Mean graph mid point was measured on colon cancer cells.; assay type: functional, Homo sapiens
Outline: (§1)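 Human tumor panel of about 55 lines: leukemia, melanoma, non-small-cell lung, colon, CNS, ovarian, renal, prostate and breast. Compounds generally tested from 10^-4 to 10^-8 M, noting 50% growth inhibition for each line. Mean graph midpoints taken for all lines, leukemic lines and colon lines. Duplicate or triplicate runs were averaged.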

Tumor cancer cell line = assay: (§2) Mean graph mid point was measured on all cell lines.; assay type: functional, Homo sapiens; outline: as §1
CCRF-CEM = assay: Concentration required to inhibit 50% of cell growth on CEM lymphocytes.; assay type: functional, cell-based; conditions: Homo sapiens
Outline: (§3)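 Murine P388 D1 and L1210 leukemia cells and human Molt 4/C8 and CEM T-lymphocytes were tested. IC50 is the concentration inhibiting 50% of growth.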

leukaemia cell line [2] = assay: Mean graph mid point was measured on leukemic cells.; assay type: functional, Homo sapiens; outline: as §1
P388 = assay: Concentration required to inhibit 50% of cell growth on murine P388 D1 cells.; assay type: functional, cell-based; conditions: Mus musculus
MOLT-4 = assay: Concentration required to inhibit 50% of cell growth on human Molt 4/C8 cells.; assay type: functional, cell-based; outline: as §3
[3] = Selectivity index is the ratio of MG MID value for all cell lines to that of leukemic cells; assay type: functional
L1210 = assay: Concentration required to inhibit 50% of cell growth on murine L1210 cells.; assay type: functional, cell-based; conditions: Mus musculus; outline: as §3
Homo sapiens [4] = organism: Homo sapiens; assay: Apoptotic index calculated using human Jurkat T cells; assay type: functional
Outline: (§4)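 Jurkat T cells exposed at concentrations giving IC80 (IC80 determined after 48 h exposure). Nuclei stained with ethidium bromide (0.1% w/v) plus acridine orange (0.1% w/v). Apoptotic index = (cells with apoptotic nuclei / cells counted) × 100.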

Homo sapiens [5] = organism: Homo sapiens; assay: Inhibition of protein synthesis was evaluated on human Jurkat T-cells after 8 hours.; assay type: functional; parameters: concentration or dose not given beside the values
Homo sapiens [6] = organism: Homo sapiens; assay: (§5) Inhibitory concentration was evaluated on human Jurkat T-cells after their exposure for 48 hours; assay type: functional
Outline: (§6)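 Human Jurkat T cells exposed to compounds for 48 h. Viability scored by nigrosin dye exclusion, used in place of trypan blue. IC50 and IC80 taken from the resulting viability data.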

Homo sapiens [7] = organism: Homo sapiens; assay: Inhibition of RNA synthesis was evaluated on human Jurkat T-cells after 8 hours.; assay type: functional; parameters: concentration or dose not given beside the values
Homo sapiens [8] = organism: Homo sapiens; assay: as §5; assay type: functional, cell-based; outline: as §6
Mus musculus [9] = organism: Mus musculus; assay: Sc score was calculated by implanting different tumor cell lines in hollow fibres in mice by the occurred); assay type: functional
Outline: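 Mice carried hollow fibers with 12 human tumor lines (colon, breast, NSCLC, melanoma, ovarian, CNS) implanted ip and sc. Compounds were given ip at two doses daily for 4 days. Fibers were collected 1 day after the last dose. Viable cell mass was measured by MTT formazan conversion, giving the sc score.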

Mus musculus [10] = assay: Ip score was calculated by implanting different tumor cell lines in hollow fibres in mice by the intraperitoneal route(Net cell kill was observed it indicates the cytotoxicity was occurred); assay type: functional
Mus musculus [11] = assay: sc score was calculated by implanting different tumor cell lines in hollow fibres in mice by the subcutaneously route (Net cell kill was not observed).; assay type: functional
Mus musculus [12] = assay: Ip score was calculated by implanting different tumor cell lines in hollow fibres in mice by the intraperitoneal route (Net cell kill was not observed).; assay type: functional
Tumor cell line = assay: as §2; assay type: functional, Homo sapiens; outline: as §1
leukaemia cell line [13] = assay: Mean graph mid point was measured on leukemicell lines.; assay type: functional, Homo sapiens; outline: as §1
[14] = test system: Panel colon (Carcinoma cell lines); assay: Mean graph mid point was measured on colon cancer cell lines.; assay type: functional, Homo sapiens; outline: as §1
Homo sapiens [15] = organism: Homo sapiens; assay: Apoptotic index was evaluated on human Jurkat T-cells after 24 hours.(Using 80% inhibitory concentration); assay type: functional; outline: as §4
Mus musculus [16] = assay: Ip score was calculated by implanting different tumor cell lines in hollow fibres in mice by the intraperitoneal route (Net cell kill was not observed); assay type: functional
Mus musculus [17] = assay: Sc score was calculated by implanting different tumor cell lines in hollow fibres in mice by the subcutaneously route (Net cell kill was not observed); assay type: functional

Compound | SI [1] | MG MID (Colon carcinoma cell) | MG MID (Tumor cancer cell line) | IC50 (CCRF-CEM) | MG MID (leukaemia cell line [2]) | IC50 (P388) | IC50 (MOLT-4) | SI [3] | IC50 (L1210) | other results
O=C(/C=C/c1ccccc1)Oc1ccc(/C=C2\CCCCC2=O)cc1 | 1.3 | 29.1 µM | 36.3 µM | 26 µM | 8.32 µM | 20.3 µM | 30.7 µM | 4.4 | 30.7 µM | –
O=c1[nH]cc(F)c(=O)[nH]1 [FLUOROURACIL] | – | 7.9 µM | 32.6 µM | 8.9 µM | 27.6 µM | 0.49 µM | 23 µM | – | 0.28 µM | –
O=C(/C=C/c1ccc(F)cc1)Oc1ccc(/C=C2\CCCCC2=O)cc1 | – | – | – | 14.4 µM | – | > 50 µM | 26.6 µM | – | 30.9 µM | –
Cc1c2oc3c(C)ccc(C(=O)N[C@@H]4C(=O)N[C@H](C(C)C)C(=O)N5CCC[C@H]5C(=O)N(C)CC(=O)N(C)[C@@H](C(C)C)C(=O)O[C@@H]4C)c3nc-2c(C(=O)N[C@@H]2C(=O)N[C@H](C(C)C)C(=O)N3CCC[C@H]3C(=O)N(C)CC(=O)N(C)[C@@H](C(C)C)C(=O)O[C@@H]2C)c(N)c1=O [DACTINOMYCIN] (I: T[dV]P[Sar][NMeV] / II: T[dV]P[Sar][NMeV]; ester I:1-I:C, II:1-II:C; linker I:N-II:N via Actinocin(1to9)) | – | – | – | – | – | – | – | – | – | Apoptotic index (Homo sapiens [4]): 35.5; Inhibition (Homo sapiens [5]): 49.2%; IC80 (Homo sapiens [6]): 0.0072 µM; Inhibition (Homo sapiens [7]): 90.5%; IC50 (Homo sapiens [8]): 0.0045 µM
O=C(CCc1ccccc1)Oc1ccc(/C=C2\CCCCC2=O)cc1 | – | – | – | 34.4 µM | – | 21.9 µM | 31.1 µM | – | 52.4 µM | –
CN(C)CC1CCC/C(=C\c2ccc(OC(=O)/C=C/c3ccccc3)cc2)C1=O.Cl (stereo unspecified) | 1.1 | 2.21 µM | 2.41 µM | 42.8 µM | 1.06 µM | 4.02 µM | 39.5 µM | 2.3 | 32.8 µM | Subcut score (Mus musculus [9]): 14; Ip score (Mus musculus [10]): 12
O=C1CCCC/C1=C\c1ccc(OC(=O)c2ccc(Cl)cc2)cc1 | – | – | – | 41 µM | – | 25.5 µM | 38 µM | – | 3.33 µM | –
CN(C)CC1CCC/C(=C\c2ccc(OC(=O)c3ccc(Cl)cc3)cc2)C1=O.Cl (stereo unspecified) | 1.4 | 1.21 µM | 1.66 µM | 6.15 µM | 0.307 µM | 0.425 µM | 5.11 µM | 5.4 | 5.61 µM | Subcut score (Mus musculus [11]): 10; Apoptotic index (Homo sapiens [4]): 73.3; Ip score (Mus musculus [12]): 2; Inhibition (Homo sapiens [5]): 62%; IC80 (Homo sapiens [6]): 5.6 µM; Inhibition (Homo sapiens [7]): 88.4%; IC50 (Homo sapiens [8]): 3.5 µM
N[C@@H](Cc1ccc(N(CCCl)CCCl)cc1)C(=O)O | – | 44.6 µM | 23.5 µM | – | 4.65 µM | – | – | – | – | Inhibition (Homo sapiens [5]): 17.3%; Inhibition (Homo sapiens [7]): 85.1%; IC50 (Homo sapiens [8]): 2.2 µM
COc1ccc(C(=O)Oc2ccc(/C=C3\CCCCC3=O)cc2)cc1 | – | – | – | 36.1 µM | – | > 50 µM | 34 µM | – | 43.4 µM | –
CN(C)CC1CCC/C(=C\c2ccc(OC(=O)/C=C/c3ccc(Cl)c(Cl)c3)cc2)C1=O.Cl (stereo unspecified) | 1.5 | – | – | 5.82 µM | – | 4.18 µM | 4.57 µM | 4.3 | 3.31 µM | MG MID (Tumor cell line): 3.57 µM; MG MID (leukaemia cell line [13]): 0.83 µM; MG MID [14]: 2.38 µM
Cc1ccc(C(=O)Oc2ccc(/C=C3\CCCCC3=O)cc2)cc1 | – | – | – | 22.7 µM | – | > 50 µM | 25.6 µM | – | 44.8 µM | –
O=C(/C=C/c1ccc(Br)cc1)Oc1ccc(/C=C2\CCCCC2=O)cc1 | – | – | – | 131 µM | – | > 50 µM | 180 µM | – | 127 µM | Apoptotic index (Homo sapiens [15]): 23.3; Apoptotic index (Homo sapiens [4]): 23.3; Inhibition (Homo sapiens [5]): 69.1%; IC80 (Homo sapiens [6]): 31.7 µM; Inhibition (Homo sapiens [7]): 77.5%; IC50 (Homo sapiens [8]): 19.8 µM
O=C(/C=C/c1ccc(Cl)c(Cl)c1)Oc1ccc(/C=C2\CCCCC2=O)cc1 | 0.9 | 100 µM | 91.2 µM | 63.8 µM | 53 µM | > 50 µM | 47.3 µM | 1.7 | 64.8 µM | –
CN(C)CC1CCC/C(=C\c2ccc(OC(=O)/C=C/c3ccc(F)cc3)cc2)C1=O (stereo unspecified) | – | – | – | 6 µM | – | 4.55 µM | 3.78 µM | – | 1.84 µM | –
Cc1ccc(/C=C/C(=O)Oc2ccc(/C=C3\CCCCC3=O)cc2)cc1 | – | – | – | 230 µM | – | > 50 µM | 156 µM | – | 202 µM | –
CN(C)CC1CCC/C(=C\c2ccc(OC(=O)c3ccccc3)cc2)C1=O (stereo unspecified) | – | – | – | 29.4 µM | – | 0.18 µM | 24.1 µM | – | 23.4 µM | –
CN(C)CC1CCC/C(=C\c2ccc(OC(=O)/C=C/c3ccc(Cl)cc3)cc2)C1=O.Cl (stereo unspecified) | 1.6 | 2.3 µM | 3.58 µM | 3.56 µM | 0.864 µM | 1.61 µM | 2.65 µM | 4.1 | 1.74 µM | Apoptotic index (Homo sapiens [4]): 87; Inhibition (Homo sapiens [5]): 37%; IC80 (Homo sapiens [6]): 4.04 µM; Ip score (Mus musculus [16]): 0; Subcut score (Mus musculus [17]): 6; Inhibition (Homo sapiens [7]): 78%; IC50 (Homo sapiens [8]): 2.53 µM
C[C@@H]1C[C@@H]([C@H](O)CC2CC(=O)NC(=O)C2)C(=O)[C@@H](C)C1 [CYCLOHEXIMIDE] | – | – | – | – | – | – | – | – | – | Apoptotic index (Homo sapiens [4]): 38.3; Inhibition (Homo sapiens [5]): 71.9%; Inhibition (Homo sapiens [7]): 93.3%; IC50 (Homo sapiens [8]): 0.93 µM
COc1ccc(/C=C/C(=O)Oc2ccc(/C=C3\CCCC(CN(C)C)C3=O)cc2)cc1 (stereo unspecified) | – | – | – | – | – | 2.41 µM | – | – | – | –
Cc1ccc(/C=C/C(=O)Oc2ccc(/C=C3\CCCC(CN(C)C)C3=O)cc2)cc1 (stereo unspecified) | – | – | – | 7.02 µM | – | 1.29 µM | 3.39 µM | – | 2.43 µM | –
O=C(/C=C/c1ccc(Cl)cc1)Oc1ccc(/C=C2\CCCCC2=O)cc1 | 1.1 | 81 µM | 91.2 µM | 63.4 µM | 60.5 µM | > 50 µM | 78.6 µM | 1.5 | 64.3 µM | –
O=C1CCCC/C1=C\c1ccc(OC(=O)c2ccccc2)cc1 | – | – | – | – | – | > 50 µM | – | – | – | –
COc1ccc(/C=C/C(=O)Oc2ccc(/C=C3\CCCCC3=O)cc2)cc1 | 2 | 25.4 µM | 49.7 µM | 8.78 µM | 9.36 µM | 9.03 µM | 2.06 µM | 5.3 | 10.2 µM | –
COc1ccc(C(=O)Oc2ccc(/C=C3\CCCC(CN(C)C)C3=O)cc2)cc1 (stereo unspecified) | – | – | – | 5.07 µM | – | 0.332 µM | 2.36 µM | – | 2.87 µM | –
C=C1C(=O)O[C@@H]2C[C@@H](C)[C@@H]3C=CC(=O)[C@@]3(C)[C@@H](O)[C@H]12 [HELENALIN] | 1 | 1.42 µM | 1.45 µM | – | 0.62 µM | – | – | 2.3 | – | –
CN(C)CC1CCC/C(=C\c2ccc(OC(=O)/C=C/c3ccc(Br)cc3)cc2)C1=O.Cl (stereo unspecified) | – | – | – | 4.44 µM | – | 4.03 µM | 3.06 µM | – | 1.78 µM | Apoptotic index (Homo sapiens [4]): 59.2; Inhibition (Homo sapiens [5]): 46.6%; IC80 (Homo sapiens [6]): 7.63 µM; Inhibition (Homo sapiens [7]): 84.5%; IC50 (Homo sapiens [8]): 4.47 µM
